Bioassay records from PubChem BioAssay.
PfGluPho inh = PfG6PD (Plasmodium falciparum) enzyme inhibition; actives 0.78% (n = 350,000); inhibition, % at 20 µM; PfGluPho enzyme, NADPH resazurin-diaphorase fluorescence;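 active means inhibition reaching at least a set limit at 20 µM in the primary screen, cut at about 59% in these data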
HKDC1 inh = inhibitors of human hexokinase HKDC1; Q2TB90; recombinant HKDC1, G6PDH/diaphorase resazurin coupled fluorescence; inhibition, % at 20 µM; actives 0.16% (n = 340,000); AID 493160;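 active means inhibition above about 35% when tested at 20 µM, limit read from the data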
Target sequence (Q2TB90 whole entry, looked up): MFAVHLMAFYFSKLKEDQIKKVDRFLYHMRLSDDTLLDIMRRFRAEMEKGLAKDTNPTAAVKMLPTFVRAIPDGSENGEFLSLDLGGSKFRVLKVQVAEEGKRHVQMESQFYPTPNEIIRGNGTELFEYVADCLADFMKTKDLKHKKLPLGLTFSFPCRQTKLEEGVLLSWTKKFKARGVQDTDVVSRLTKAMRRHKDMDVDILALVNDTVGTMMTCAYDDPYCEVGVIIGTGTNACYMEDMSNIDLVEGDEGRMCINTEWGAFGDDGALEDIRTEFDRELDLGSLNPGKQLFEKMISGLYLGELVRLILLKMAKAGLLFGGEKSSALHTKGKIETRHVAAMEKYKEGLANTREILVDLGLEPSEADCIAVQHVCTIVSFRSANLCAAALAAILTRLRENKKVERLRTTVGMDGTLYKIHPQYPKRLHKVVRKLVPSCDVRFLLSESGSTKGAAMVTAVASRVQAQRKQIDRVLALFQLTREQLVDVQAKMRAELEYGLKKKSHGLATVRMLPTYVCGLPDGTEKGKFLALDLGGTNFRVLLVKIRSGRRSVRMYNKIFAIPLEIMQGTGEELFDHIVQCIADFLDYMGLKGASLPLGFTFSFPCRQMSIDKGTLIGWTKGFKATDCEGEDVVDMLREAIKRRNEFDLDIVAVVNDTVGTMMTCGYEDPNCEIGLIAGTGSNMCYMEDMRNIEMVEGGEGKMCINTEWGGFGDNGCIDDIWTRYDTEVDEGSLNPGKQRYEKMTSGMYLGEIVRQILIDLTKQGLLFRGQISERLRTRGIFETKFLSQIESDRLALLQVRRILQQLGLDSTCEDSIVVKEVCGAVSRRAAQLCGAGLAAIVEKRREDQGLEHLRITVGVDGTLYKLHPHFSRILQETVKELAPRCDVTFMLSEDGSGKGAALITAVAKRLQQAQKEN
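Incubation: 90 min at room temperature in dark / Material: recombinant HKDC1 (HK5) hexokinase enzyme, produced in-house / Quantity: enzyme 5 µg/mL final / Compound: one dose of 20 µM, 1% DMSO / Reagent: glucose and ATP substrates / Buffer or medium: Tris pH 8.0 buffer with MgCl2, Tween-20, BSA, BME / Technique: resorufin fluorescence at 613 nm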
A3A deaminase = blocks human APOBEC3A ssDNA deamination; recombinant A3A, FAM/TAMRA ssDNA deamination fluorescence; P31941; actives 0.41% (n = 330,000); AID 493011; inhibition, % at 20 µM;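 active means at least 40% inhibition at 20 µM here, with at most 30% in a related deaminase screen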
UBC9 SUMO inh = blocks human SUMOylation mediated by UBC9; inhibition, % at 35 µM; actives 0.36% (n = 290,000); HTRF SUMOylation assay, SAE1/SAE2 + UBC9, in vitro; P63279; AID 2006; in the data active means inhibition above about 50%, passing the limit was not always enough
A3G deaminase = blocks human APOBEC3G single-stranded DNA deamination. inhibition, % at 20 µM. recombinant A3G, ssDNA deamination FAM/TAMRA fluorescence. Q9HC16. AID 493012. actives 0.28% (n = 330,000);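 active means inhibition of at least 40% at 20 µM, with no more than 30% in the related APOBEC3A deaminase screen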
M18AAP inhibitor = PfM18AAP enzyme inhibition | recombinant PfM18AAP, H-Glu-NHMec fluorogenic cleavage | inhibition, % at 7.35 µM | actives 1.2% (n = 290,000);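 active means inhibition above the campaign mean inhibition over all tested compounds plus 3 SD, cut at about 28% in these data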
APOBEC3A confirm = confirmation of human APOBEC3A DNA deaminase inhibitors; actives 63% (n = 1,400); inhibition, % at 20 µM; AID 493151; recombinant A3A, ssDNA deaminase UDG fluorescence assay; shares compounds with A3A deaminase;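 active means inhibition reaching a set limit, 80% of the first screen's cutoff, at 20 µM in any replicate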
UDG A3A counter = inhibits UDG, flagging false APOBEC3A inhibitors; shares compounds with A3A deaminase; UDG counterscreen, FAM/TAMRA uracil oligo fluorescence; inhibition, % at 20 µM; 1,000 tested, under 10 active; AID 504714; call rule not given here
A number is an active result; - = inactive; . = no result given; ! = repeats disagree. Shown are actives, neighbours in structure and some others; about 2.4% of the full set was active somewhere.

SMILES	PfGluPho inh	HKDC1 inh	A3A deaminase	UBC9 SUMO inh	A3G deaminase	M18AAP inhibitor	APOBEC3A confirm	UDG A3A counter
COc1ccc(NC(=O)CCn2c(=S)[nH]c3ccccc3c2=O)cc1	-	-	-	-	-	-	.	.
O=C(COC(=O)c1ccccc1Nc1cccc(C(F)(F)F)c1)NCc1ccco1	-	-	42	-	-	-	23	-
O=C(CSc1nc2[nH]ncc2c(=O)[nH]1)c1ccc(Cl)cc1	.	.	-	-	-	-	.	.
C[N+]1(CC(=O)OCCCc2ccccc2)CCOCC1	-	-	69	-	-	-	92	-
CCC(C)NC(=O)CSc1ccc(S(=O)(=O)N(C)C2CCCCC2)cn1 (stereo unspecified)	-	-	42	.	-	.	-	-
CCN1C(=NCCCCO)N[C@@H](c2cccc(F)c2)C(C(=O)OC)=C1C	-	-	51	-	-	-	58	-
N=C1/C(=C/c2ccc(Br)o2)C(=O)N=C2SC(CC(=O)N3CCCC3)=NN12	-	-	43	.	-	-	45	.
CCCCCCCCn1c2c(c(=N)c3ccccc31)CCC2	-	-	-	-	-	-	.	.
CC1(C)CN(c2cccc(-c3ccnc4ncnn34)c2)C1=O	-	-	54	-	-	-	-	-
Cc1c(C(=O)N(C)c2cccc(Cl)c2)cnn1-c1ccccc1	-	-	-	-	-	-	.	.
CCn1c(SCC(=O)O)nc2sc3c(c2c1=O)CCC3	-	-	54	-	-	-	48	-
C=CCn1c(SCC(=O)Nc2ccccc2OC)nnc1-c1ccccn1	-	-	-	-	-	-	.	.
Cc1ccc(S(=O)(=O)/N=C2/NC(=O)/C(=C/c3cccnc3)S2)cc1	-	-	-	-	-	-	.	.
CN(C)C(=O)c1ccc(Nc2nc(-c3cccs3)nc3ccccc23)cc1	-	-	43	-	-	-	-	-
O=C(NC1CCCCCCC1)c1ccc2c(c1)OCO2	-	-	-	-	-	-	.	.
CCN(CC)N=Nc1ccc(S(=O)(=O)Nc2c(C)n(C)n(-c3ccccc3)c2=O)cc1	-	-	-	-	-	-	.	.
CCCCc1c(C)nc2ccc(OC)cc2c1SCCC(=O)O	-	-	42	.	-	.	-	.
S=c1[nH]nc(-c2ccccc2Cl)n1CC1CCCO1 (stereo unspecified)	-	-	-	-	-	-	.	.
O=C(O)C/C(=C\c1cc(Cl)c2c(c1)OCO2)c1nc2ccccc2s1	-	-	45	-	-	-	38	-
CN[C@H]1CCc2cc(OC)c(OC)c(OC)c2-c2ccc(N(C)CC(OC)OC)c(=O)cc21	-	-	-	-	-	-	.	.
CCn1cc(/C=C(\NC(=O)c2ccccc2F)C(=O)NCCN2CCOCC2)c2ccccc21	-	-	81	-	-	-	-	-
Cc1ccc(/C=N/Nc2nc(N3CCOCC3)nc(N3CCOCC3)n2)o1	-	-	53	-	-	-	33	-
COc1ccc(C2=[N+](C)CCn3cccc32)c(OC)c1	-	-	63	-	-	-	73	-
O=C(COC(=O)/C=C/c1ccco1)Nc1ncc(C(F)(F)F)cc1Cl	-	-	51	-	-	-	50	-
CC(C)Cc1nnc(NC(=O)Nc2ccccc2)s1	-	-	70	-	-	-	-	-
CCCc1n(CC(O)COCC2CC=CCC2)c2ccccc2[n+]1C (stereo unspecified)	-	-	-	-	-	-	.	.
CC(=O)c1ccc(-c2nc3c4ccccc4ccn3c2C(C)=O)o1	-	-	-	-	-	-	.	.
O=C(/C(=C\c1ccccc1)c1nc2ccccc2[nH]1)c1ccc(Cl)cc1	-	-	-	-	-	-	.	.
